# From ChEMBL document CHEMBL3244273, “Analgesic activity of novel spiro heterocycles. 2-Amino-7-oxa-3-thia-1-azaspiro[5,5]undec-1-enes and related compounds” (J Med Chem, 1978)
# Activity calls are given as the source filed them.
# Legend:
# [1] = system: Mus musculus; experiment: Analgesic activity in po dosed CF-1 mouse assessed as reduction in phenylquinone-induced writhing responses administered 15 mins prior to phenylquinone challenge; assay type: functional
# [2] = system: Rattus norvegicus; experiment: Analgesic activity against po dosed yeast-induced inflamed foot Sprague-Dawley rat model assessed as increase in pain threshold in inflamed paw measured after 2 hrs; assay type: functional
# [3] = organism: Rattus norvegicus; experiment: Antiinflammatory activity against mycobacterial adjuvant-induced arthritis in rat; assay type: functional, organism-based
# [4] = system: Rattus norvegicus; experiment: Analgesic activity in po dosed Sprague-Dawley rat by tail flick assay; assay type: functional
# [5] = system: Mus musculus; experiment: Analgesic activity in CF-1 mouse assessed as reduction in phenylquinone-induced writhing responses at 200 mg/kg, po administered 15 mins prior to phenylquinone challenge; assay type: functional
# Outline: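 Fifteen min later they received 0.25 mL ip of 0.02% 2-phenyl-1,4-benzoquinone in 19:1 water-ethanol. Writhes were counted for 5 min starting 10 min after the injection, and % protection was calculated versus vehicle controls.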
# [6] = Acute toxicity in po dosed CF-1S mouse assessed as mortality measured for 5 days; assay type: organism-based; conditions: in vivo
# Outline: (§1)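 Male and female CF-1S mice (17-25 g) received the compound suspended in gum acacia solution, orally or intraperitoneally, in groups of six to ten per dose level. Mortality was followed for 24 h after ip dosing and for 5 days after oral dosing. LD50 was calculated by the Miller-Tainter method.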
# [7] = Acute toxicity in ip dosed CF-1S mouse assessed as mortality measured for 24 hrs; assay type: organism-based; conditions: in vivo; outline: as §1
# [8] = Retardation factor of the compound using benzene-ethyl acetate at ratio of 1:1 as solvent system by thin layer chromatography; assay type: physicochemical
# [9] = Retardation factor of the compound using benzene-triethylamine at ratio of 9:1 as solvent system by thin layer chromatography; assay type: physicochemical
# [10] = Mus musculus, CF-1, po, read-out: ED50
# [11] = Rattus norvegicus, Sprague-Dawley, po, 2 h, read-out: ED50
SMILES,"ED50 [1, 10] [mg/kg]","ED50 [2, 11] [mg/kg]",Activity [3],also measured
O=C(/N=C1\NC2(CCCCO2)CCS1)c1cccc(C(F)(F)F)c1 (stereo not given),> 200,11,inactive,–
NC1=NC2(CCCCC2)CCS1.O=C(O)/C=C\C(=O)O,6.6,19,inactive,ED50 [4]: > 50 mg/kg
S=C(/N=C1\NC2(CCCCO2)CCS1)Nc1ccccc1 (racemic),200,> 200,inactive,inhibition in vivo at 200 mg/kg [5]: -48%
O=C(/N=C1\NC2(CCCCC2)CCS1)c1ccc(F)cc1,> 200,> 100,inactive,–
O=C(/N=C1\NC2(CCCCO2)CCS1)c1ccc([N+](=O)[O-])cc1 (stereo not given),28,0.9,inactive,–
Cc1ccc(C(=O)/N=C2\NC3(CCCCO3)CCS2)cc1 (stereo not given),60,0.9,inactive,ED50 [4]: > 25 mg/kg; LD50 at 120 h [6]: 1120 mg/kg; LD50 at 24 h [7]: > 400 mg/kg
Cc1cc(C)c(C(=O)/N=C2\NC3(CCCCO3)CCS2)c(C)c1 (stereo not given),> 200,> 200,inactive,–
O=C(/N=C1\NC2(CCCCO2)CCS1)C12CC3CC(CC(C3)C1)C2 (stereo not given),> 200,14,inactive,–
CCC(=O)O[C@](Cc1ccccc1)(c1ccccc1)[C@H](C)CN(C)C [PROPOXYPHENE],48,60,–,–
"O=C(/N=C1\NC2(CCCCO2)CCS1)c1ccc(F)cc1 (single isomer, unassigned; (-))",–,1.8,–,ED50 [1]: 28 mg/kg
O=C(/N=C1\NC2(CCCCO2)CCS1)c1ccc(Cl)cc1 (stereo not given),1.1,2.4,inactive,–
O=C(/N=C1\NC2(CCCCO2)CCS1)c1cccc([N+](=O)[O-])c1 (stereo not given),> 200,8.2,inactive,–
CC1(C(=O)/N=C2\NC3(CCCCO3)CCS2)CCCCC1 (stereo not given),> 200,16,inactive,–
COc1ccc(C(=O)/N=C2\NC3(CCCCO3)CCS2)cc1 (stereo not given),62,6,inactive,–
c1ccc(/N=C2\NC3(CCCCO3)CCS2)cc1 (racemic),> 200,> 100,–,Rf [8]: 0.45
NC1=NC2(CCCO2)CCS1.O=C(O)/C=C\C(=O)O (racemic),15,4,inactive,–
O=C(/N=C1\NCCCS1)c1ccc(F)cc1,> 100,> 200,inactive,Rf [8]: 0.36
O=C(/N=C1\NC2(CCCCO2)CCS1)Nc1ccccc1 (racemic),> 200,> 200,–,–
CNC1=NC2(CCCCO2)CCS1 (racemic),52,21,inactive,–
"O=C(/N=C1\NC2(CCCCO2)CCS1)c1ccc(F)cc1 (single isomer, unassigned; (+)) [listing 1 of 2 here]",–,–,–,ED50 [1]: 8.8 mg/kg
COc1cccc(OC)c1C(=O)/N=C1\NC2(CCCCO2)CCS1 (stereo not given),> 200,> 200,inactive,–
O=C(/N=C1\NC2(CCCCO2)CCS1)c1cccs1 (stereo not given),48,3.8,inactive,–
COc1cc(C(=O)/N=C2\NC3(CCCCO3)CCS2)cc(OC)c1OC (stereo not given),> 200,> 200,inactive,–
NC1=NC2(CCCCO2)CCC1.O=C(O)/C=C\C(=O)O (racemic),> 200,> 50,–,–
COc1ccc2c(c1)c(CC(=O)O)c(C)n2C(=O)c1ccc(Cl)cc1 [INDOMETHACIN],8.8,1.2,–,–
COc1ccc(C(=O)/N=C2\NC3(CCCCO3)CCS2)cc1OC (stereo not given),200,4.5,inactive,inhibition in vivo at 200 mg/kg [5]: -75%
CC1CCCC2(CCSC(N)=N2)O1.O=C(O)/C=C\C(=O)O (stereo not given),25,3.2,–,–

SMILES,"ED50 [1, 10] [mg/kg]","ED50 [2, 11] [mg/kg]",Activity [3],also measured
O=C1c2ccccc2C(=O)N1C1=NC2(CCCCO2)CCS1 (racemic),14.8,7,inactive,–
O=C(/N=C1\NC2(CCCCO2)CCS1)c1ccco1 (stereo not given),42,–,inactive,–
O=C(/N=C1\NC2(CCCCO2)CCS1)c1ccccc1 (stereo not given),5,2.6,inactive,–
CC(=O)N(Cc1ccccc1)C1=NC2(CCCCO2)CCS1 (stereo not given),–,–,–,Rf [8]: 0.37
O=C(/N=C1\NC2(CCCCO2)CCS1)c1ccc(Br)cc1 (stereo not given),> 200,3.2,inactive,–
CCCCC1C(=O)N(c2ccccc2)N(c2ccccc2)C1=O [PHENYLBUTAZONE],45,25,–,–
Cl.O=C(/N=C1\NC2(CCCO2)CCS1)c1ccc(F)cc1 (stereo not given),14.8,2,inactive,–
CN1CC[C@]23c4c5ccc(O)c4O[C@H]2[C@@H](O)C=C[C@H]3[C@H]1C5.CN1CC[C@]23c4c5ccc(O)c4O[C@H]2[C@@H](O)C=C[C@H]3[C@H]1C5.O=S(=O)(O)O,4.8,25,–,ED50 [4]: 29.3 mg/kg
NC1=NC2(CCCCO2)CCS1.O=C(O)/C=C\C(=O)O (racemic),3.6,0.6,inactive,ED50 [4]: 12 mg/kg; LD50 at 120 h [6]: 120 mg/kg; LD50 at 24 h [7]: 33 mg/kg
N#Cc1ccc(C(=O)/N=C2\NC3(CCCCO3)CCS2)cc1 (stereo not given),60,1,inactive,–
CC(=O)Oc1ccccc1C(=O)O [ASPIRIN],82,50,–,–
CC(=O)/N=C1\NC2(CCCCO2)CCS1 (stereo not given),3.1,1.9,inactive,–
"O=C(/N=C1\NC2(CCCCO2)CCS1)c1ccc(F)cc1 (single isomer, unassigned; (+)) [listing 2 of 2 here]",–,–,inactive,–
O=C(/N=C1\NC2(CCCCO2)CCS1)c1ccc(F)cc1 (stereo in doubt; 33) [listing 1 of 2 here],–,–,inactive,–
Cl.c1ccc(C2=NC3(CCCCO3)CCS2)cc1 (racemic),> 200,> 200,–,–
O=C(/N=C1\NC2(CCCCO2)CCS1)c1ccccc1O (stereo not given),> 200,> 200,inactive,–
O=C(/N=C1\SCCCN1C(=O)c1ccc(F)cc1)c1ccc(F)cc1,–,–,–,Rf [8]: 0.5
O=C(/N=C1\NC2(CCCCO2)CCS1)c1cccc(F)c1 (stereo not given),9.2,1.3,inactive,–
c1ccc(CNC2=NC3(CCCCO3)CCS2)cc1 (racemic),> 200,> 100,inactive,Rf [8]: 0.15; Rf [9]: 0.5
CC(C)(C)C(=O)/N=C1\NC2(CCCCO2)CCS1 (stereo not given),200,29,inactive,inhibition in vivo at 200 mg/kg [5]: -53%
O=C(/N=C1\NC2(CCCCO2)CCS1)c1ccc(F)cc1 (stereo in doubt; 33) [listing 2 of 2 here],–,–,–,ED50 [1]: 49 mg/kg; ED50 [2]: 2 mg/kg; ED50 [4]: 22.3 mg/kg; LD50 at 120 h [6]: 630 mg/kg; LD50 at 24 h [7]: 1370 mg/kg
O=C(/N=C1\NC2(CCCCO2)CCS1)c1cccc2ccccc12 (stereo not given),> 200,28,–,–
O=C(/N=C1\NC2(CCCCO2)CCS1)c1ccccc1Cl (stereo not given),> 200,–,inactive,–
NC1=NC2(CCCC(c3ccccc3)O2)CCS1.O=C(O)/C=C\C(=O)O (stereo not given),64,> 200,–,–
COc1ccc2c3c1O[C@H]1[C@@H](O)C=C[C@H]4[C@@H](C2)N(C)CC[C@@]341.COc1ccc2c3c1O[C@H]1[C@@H](O)C=C[C@H]4[C@@H](C2)N(C)CC[C@@]341.O.O=P(O)(O)O.O=P(O)(O)O [CODEINE PHOSPHATE],18,40,–,–
Cl.O=C(/C=C/c1ccccc1)/N=C1\NC2(CCCCO2)CCS1 (stereo not given),17,2.5,inactive,–
